For experiment [1], the species on record is Cavia porcellus. Description: Nagative inotropic activity was expressed as percent changes in developed tension in isolated guinea pig left atrium at 10 e-5 M. Format: functional, Cardiac atrium. Summed up: (§1)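 Isolated guinea pig left atrium, electrically driven at 1 Hz. Developed tension measured at 10⁻⁵ M and given as percent change from control, mean ±SEM, n = 5-6.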

Experiment [2] is filed under the species Cavia porcellus. Description: Nagative chronotropic activity was expressed as percent changes in atrial rate on guinea pig spontaneously beating isolated right atrium at 10 e-5 M. It is filed as functional, Cardiac atrium.
Experiment [3] is filed under the species Cavia porcellus. Description: Inhibition concentration of vasodilation was calculated from log concentration/response curves. Format: functional. Summed up: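 K⁺-depolarized guinea pig aortic strips, calcium-induced contraction. Potency is from log concentration/response curves by Litchfield–Wilcoxon probit analysis, n = 6-8.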
For experiment [4], the species on record is Cavia porcellus. Description: Negative chronotropic activity was calculated from log concentration/response curves. It is filed as functional.
The species entered for experiment [5] is Cavia porcellus. In words: Negative inotropic activity was calculated from log concentration/response curves. Format: functional. An outline of the steps:
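Guinea pig left atrium driven at 1 Hz; decrease in developed tension measured. Potency is from log concentration/response curves by Litchfield–Wilcoxon probit analysis, n = 6-8.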

The species entered for experiment [6] is Cavia porcellus. Description: Percent inhibition of calcium-induced contraction on K+ -depolarized guinea pig aortic strips at 10 e-4 M. Format: functional, Aorta. Summed up: (§2)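 Guinea pig aortic strips depolarized with K⁺ and contracted by calcium. Inhibition of the calcium-induced contraction measured at 10⁻⁴ M, mean ±SEM, n = 6-7.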
The species named for experiment [7] is Cavia porcellus. Description: Percent inhibition of calcium-induced contraction on K+ -depolarized guinea pig aortic strips at 10E-4 M. Format: functional, Aorta. An outline of the steps: as §2
The species entered for experiment [8] is Cavia porcellus. Description: Nagative chronotropic activity was expressed as percent changes in atrial rate on guinea pig spontaneously beating isolated right atrium at 10E-5 M. Format: functional, Cardiac atrium.
Experiment [9] is filed under the species Cavia porcellus. Description: Nagative inotropic activity was expressed as percent changes in developed tension in isolated guinea pig left atrium at 10E-5 M. Format: functional, Cardiac atrium. Summed up:
as §1

As a reminder, the IC50 is the point on the concentration scale where inhibition reaches its midpoint. Usually Inhibition stands for the drop in the measured response relative to a control, in per cent.

`COc1ccc(CCN(C)CCCC(C#N)(c2ccc(OC)c(OC)c2)C(C)C)cc1OC` (stereo not drawn): the Change stood at 84% in the experiment listed under Cavia porcellus [1] and 94% in the experiment listed under Cavia porcellus [2]. In addition, in the experiment filed under Cavia porcellus [3] (Cavia porcellus), the IC50 is 380 nM. Also, in the experiment filed under Cavia porcellus [4], the ED30 is 70 nM. Also, the ED50 in the experiment filed under Cavia porcellus [5] is 610 nM.

As to `COc1ccc(CCN(C)C2CCCC(C(C#N)(c3ccc(OC)c(OC)c3)C(C)C)C2)cc1OC` (stereo in doubt; 2a), in the experiment filed under Cavia porcellus [6], the Inhibition is reported as 37%. The Change in the experiment filed under Cavia porcellus [1] is on record as 84%; in the experiment listed under Cavia porcellus [2], 78%. The ED30 in the experiment filed under Cavia porcellus [4] was 75 nM. Besides, the ED50 in the experiment filed under Cavia porcellus [5] was 100 nM.

As to `COc1ccc(CCN(C)C2CCCC(C(C#N)(c3ccc(OC)c(OC)c3)C(C)C)C2)cc1OC` (stereo in doubt; 2b), the Inhibition in the experiment filed under Cavia porcellus [6] was 30%. Moreover, the figures for the Change in the experiment listed under Cavia porcellus [1] and in the experiment listed under Cavia porcellus [2] were 75% and 93%, respectively. The ED30 in the experiment listed under Cavia porcellus [4] was 230 nM. In the experiment listed under Cavia porcellus [5], the ED50 is 1300 nM.

For `COc1ccc(CCN(C)C2CCCC(C(C#N)(c3ccc(OC)c(OC)c3)C(C)C)C2)cc1OC` (stereo in doubt; 2c), in the experiment filed under Cavia porcellus [6], the Inhibition amounted to 49%. Also, the Change in the experiment filed under Cavia porcellus [1] is on record as 86%; in the experiment filed under Cavia porcellus [2], 89%. Moreover, the IC50 in the experiment listed under Cavia porcellus [3] was 18000 nM. The ED30 in the experiment listed under Cavia porcellus [4] was 1300 nM. Moreover, the ED50 in the experiment listed under Cavia porcellus [5] is 60 nM.

For `COc1ccc(CCN(C)C2CCCC(C(C#N)(c3ccc(OC)c(OC)c3)C(C)C)C2)cc1OC` (stereo in doubt; 2d), in the experiment filed under Cavia porcellus [6], the Inhibition is 58%. The figures for the Change in the experiment filed under Cavia porcellus [1] and in the experiment listed under Cavia porcellus [2] were 74% and 75%, respectively. For the same molecule, the IC50 in the experiment listed under Cavia porcellus [3] (Cavia porcellus) is 10000 nM. Moreover, in the experiment listed under Cavia porcellus [4], the ED30 is 420 nM. For the same molecule, the ED50 in the experiment filed under Cavia porcellus [5] is 200 nM.

In the case of `COc1ccc(CCNC2CCCC(C(C#N)(c3ccc(OC)c(OC)c3)C(C)C)C2)cc1OC` (stereo in doubt; 7a), the Inhibition in the experiment filed under Cavia porcellus [7] amounted to 62%. The results for the Change in the experiment listed under Cavia porcellus [8] and in the experiment listed under Cavia porcellus [9] were 78% and 82%, respectively. In addition, in the experiment listed under Cavia porcellus [3], the IC50 was 17000 nM. In addition, the ED30 in the experiment filed under Cavia porcellus [4] was 2400 nM. Moreover, in the experiment filed under Cavia porcellus [5], the ED50 was 900 nM.

For `COc1ccc(CCNC2CCCC(C(C#N)(c3ccc(OC)c(OC)c3)C(C)C)C2)cc1OC` (stereo in doubt; 7b), the Inhibition in the experiment listed under Cavia porcellus [7] came to 35%. Besides, the Change in the experiment filed under Cavia porcellus [8] is given as 66%; in the experiment listed under Cavia porcellus [9], 74%. Besides, in the experiment filed under Cavia porcellus [4], the ED30 is 60 nM. Moreover, in the experiment filed under Cavia porcellus [5], the ED50 was 110 nM.

On to `COc1ccc(CCNC2CCCC(C(C#N)(c3ccc(OC)c(OC)c3)C(C)C)C2)cc1OC` (stereo in doubt; 7c), for which the Inhibition in the experiment listed under Cavia porcellus [7] is recorded as 40%. Besides, the Change worked out at 64% in the experiment filed under Cavia porcellus [8] and 70% in the experiment filed under Cavia porcellus [9]. Besides, the ED30 in the experiment listed under Cavia porcellus [4] was 1400 nM. The ED50 in the experiment listed under Cavia porcellus [5] is 660 nM.

On to `COc1ccc(CCNC2CCCC(C(C#N)(c3ccc(OC)c(OC)c3)C(C)C)C2)cc1OC` (stereo in doubt; 7d), for which the Inhibition in the experiment filed under Cavia porcellus [7] was 56%. For the same molecule, the Change in the experiment listed under Cavia porcellus [8] is reported as 84%; in the experiment filed under Cavia porcellus [9], 83%. Further, in the experiment filed under Cavia porcellus [4], the ED30 was 370 nM. The ED50 in the experiment filed under Cavia porcellus [5] was 1100 nM.
